Published values from different studies.
Sample: plasma

Structure (SMILES)	test system	setting	Tmax [h]
C=CC(=O)N1CCC[C@@H](n2nc(-c3ccc(Oc4ccccc4)cc3)c3c(N)ncnc32)C1	male Wistar rat	oral, 40 mg/kg	2
CCN(CC)Cc1ccc2cc(COC(=O)Nc3ccc(C(=O)NO)cc3)ccc2c1	male Sprague-Dawley rat	oral, 10 mg/kg	~1.72
C1=C/COCc2cc(ccc2OCCN2CCCC2)Nc2nccc(n2)-c2cccc(c2)COC/1	male Sprague-Dawley rat	oral, 36 mg/kg	8.67
CCCc1nc2c(C)cc(-c3nc4ccccc4n3C)cc2n1Cc1ccc(-c2ccccc2C(=O)O)cc1	male Sprague-Dawley rat	oral, 8 mg/kg, single dose	3.5
CCCCC(=O)Nc1ccc(-c2ccc3ncn(CCC)c(=O)c3c2)cn1	male rat	oral, 10 mg/kg	0.25
C[C@H]1Oc2cc(cnc2N)-c2c(nn(C)c2C#N)CN(C)C(=O)c2ccc(F)cc21	male Sprague-Dawley rat	oral, 50 mg/kg, single dose	11.4
CN(C)C(=O)c1cc2cnc(Nc3ccc(N4CCNCC4)cn3)nc2n1C1CCCC1	male Sprague-Dawley rat	intraperitoneal, 100 mg/kg	0.5
CCCCCCCCCC(=O)N[C@@H](Cc1c[nH]c2ccccc12)C(=O)N[C@H](CC(N)=O)C(=O)N[C@@H](CC(=O)O)C(=O)N[C@@H]1C(=O)NCC(=O)N[C@@H](CCCN)C(=O)N[C@@H](CC(=O)O)C(=O)N[C@H](C)C(=O)N[C@@H](CC(=O)O)C(=O)NCC(=O)N[C@H](CO)C(=O)N[C@@H]([C@H](C)CC(=O)O)C(=O)N[C@@H](CC(=O)c2ccccc2N)C(=O)O[C@@H]1C	male Wistar rat	subcutaneous, 125 mg/kg, single dose	5
CONC(=O)c1cccc2c1cc(C)n2-c1nc2c(c(NCc3ccccc3)n1)CCCN2	male Sprague-Dawley rat	oral, 10 mg/kg, single dose	0.25
CCOc1c([C@H](C)n2nc(C)c3c(N)ncnc32)cc(Cl)c(F)c1[C@@H]1CNC(=O)C1	male Sprague-Dawley rat	oral, 2 mg/kg, single dose	~2.42
O=C1CCC(N2Cc3cc(C4CCN(Cc5ccccc5)CC4)ccc3C2=O)C(=O)N1 (centres unmarked)	male Sprague-Dawley rat	intravenous, 1 mg/kg	0.14
C[C@@]12C[C@@]3(O)O[C@@H](O1)[C@]1(COC(=O)c4ccccc4)[C@H]3C[C@@]12O[C@@H]1O[C@H](CO)[C@@H](O)[C@H](O)[C@H]1O	male Sprague-Dawley rat	oral, 80 mg/kg	0.506
C[C@H]1[C@@H](O)O[C@@H]2O[C@@]3(C)CC[C@H]4[C@H](C)CC[C@@H]1[C@@]24OO3	male Sprague-Dawley rat	oral, 10 mg/kg	0.75
C=CC(=O)N1CCC([C@@H]2CCNc3c(C(N)=O)c(-c4ccc(Oc5ccccc5)cc4)nn32)CC1	Sprague-Dawley rat	oral, 16 mg/kg	1.5
COc1ccc(N(Cc2csc(-c3ccccc3)n2)C(=O)CCCCCC(=O)NO)cc1	female Sprague-Dawley rat	intravenous, 5 mg/kg	0.08
CC[C@@H]([C@H](C)O)n1ncn(-c2ccc(N3CCN(c4ccc(OC[C@@H]5CO[C@@](Cn6cncn6)(c6ccc(F)cc6F)C5)cc4)CC3)cc2)c1=O	Sprague-Dawley rat	oral, 40 mg/kg	3.05
COc1cc(-c2cc(C(C)=O)n3ccccc23)c(OC)cc1Cn1ccnc1	male Sprague-Dawley rat	oral, 5 mg/kg	0.5
